Data set [1] deals with Tyrosine-protein kinase JAK2 (Homo sapiens, UniProt O60674). The data set can be described thus: Inhibition of recombinant JAK2 using Poly (Glu,Ala,Tyr) as substrate after 2 hrs by luminescence assay.
The target in data set [2] is T1, Receptor-type tyrosine-protein kinase FLT3 (Homo sapiens, UniProt P36888).
T1 sequence (P36888 whole entry): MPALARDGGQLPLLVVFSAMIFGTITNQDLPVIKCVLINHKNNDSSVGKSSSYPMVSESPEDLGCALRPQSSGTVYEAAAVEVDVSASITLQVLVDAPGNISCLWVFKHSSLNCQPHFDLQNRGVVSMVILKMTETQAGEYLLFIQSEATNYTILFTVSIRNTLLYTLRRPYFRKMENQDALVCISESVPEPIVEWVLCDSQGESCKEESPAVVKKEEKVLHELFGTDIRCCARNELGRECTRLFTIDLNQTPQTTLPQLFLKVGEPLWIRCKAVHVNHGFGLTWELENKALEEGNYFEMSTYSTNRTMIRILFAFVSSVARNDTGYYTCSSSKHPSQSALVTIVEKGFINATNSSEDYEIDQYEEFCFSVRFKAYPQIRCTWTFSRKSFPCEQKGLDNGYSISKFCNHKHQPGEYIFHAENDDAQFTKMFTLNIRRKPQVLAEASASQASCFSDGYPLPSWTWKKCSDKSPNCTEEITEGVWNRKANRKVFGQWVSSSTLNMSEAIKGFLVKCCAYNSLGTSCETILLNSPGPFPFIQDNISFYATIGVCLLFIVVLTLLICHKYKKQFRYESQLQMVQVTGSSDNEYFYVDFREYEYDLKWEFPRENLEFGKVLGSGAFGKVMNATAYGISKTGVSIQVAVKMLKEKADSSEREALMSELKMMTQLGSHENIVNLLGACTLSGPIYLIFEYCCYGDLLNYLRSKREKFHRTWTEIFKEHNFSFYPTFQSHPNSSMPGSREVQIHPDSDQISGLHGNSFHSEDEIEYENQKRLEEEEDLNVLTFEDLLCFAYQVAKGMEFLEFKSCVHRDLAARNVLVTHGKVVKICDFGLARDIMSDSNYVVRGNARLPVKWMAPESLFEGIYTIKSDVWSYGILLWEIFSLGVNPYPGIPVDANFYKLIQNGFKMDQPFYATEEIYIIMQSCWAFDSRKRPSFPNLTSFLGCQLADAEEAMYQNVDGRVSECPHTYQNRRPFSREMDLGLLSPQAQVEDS
The data set can be described thus: Inhibition of recombinant FLT3 using Poly (Glu,Tyr) as substrate after 2 hrs by luminescence assay.

For data set [3], the target named is Tyrosine-protein kinase JAK1 (Homo sapiens, UniProt P23458). The data set can be described thus: Inhibition of recombinant JAK1 using Poly (Glu,Ala,Tyr) as substrate after 2 hrs by luminescence assay. Summed up:
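Luciferase-coupled ATP-depletion luminescence assay in 50 mM Hepes pH 7.5 with MgCl₂, MnCl₂, BGP, DTT and orthovanadate, 2 h at room temperature. Conditions per target: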

For data set [4], the target named is Cyclin-dependent kinase 2/cyclin A (Homo sapiens, UniProt P24941). Kind of data set: Inhibition of recombinant CDK2/Cyclin A using RbinG as substrate after 2 hrs by luminescence assay. In kind it is protein-complex assay.
Data set [5] deals with Non-receptor tyrosine-protein kinase TYK2 (Homo sapiens, UniProt P29597). The data set can be described thus: Inhibition of recombinant TYK2.
The target of data set [6] is T2, Tyrosine-protein kinase JAK3 (Homo sapiens, UniProt P52333).
T2 sequence (P52333 whole entry): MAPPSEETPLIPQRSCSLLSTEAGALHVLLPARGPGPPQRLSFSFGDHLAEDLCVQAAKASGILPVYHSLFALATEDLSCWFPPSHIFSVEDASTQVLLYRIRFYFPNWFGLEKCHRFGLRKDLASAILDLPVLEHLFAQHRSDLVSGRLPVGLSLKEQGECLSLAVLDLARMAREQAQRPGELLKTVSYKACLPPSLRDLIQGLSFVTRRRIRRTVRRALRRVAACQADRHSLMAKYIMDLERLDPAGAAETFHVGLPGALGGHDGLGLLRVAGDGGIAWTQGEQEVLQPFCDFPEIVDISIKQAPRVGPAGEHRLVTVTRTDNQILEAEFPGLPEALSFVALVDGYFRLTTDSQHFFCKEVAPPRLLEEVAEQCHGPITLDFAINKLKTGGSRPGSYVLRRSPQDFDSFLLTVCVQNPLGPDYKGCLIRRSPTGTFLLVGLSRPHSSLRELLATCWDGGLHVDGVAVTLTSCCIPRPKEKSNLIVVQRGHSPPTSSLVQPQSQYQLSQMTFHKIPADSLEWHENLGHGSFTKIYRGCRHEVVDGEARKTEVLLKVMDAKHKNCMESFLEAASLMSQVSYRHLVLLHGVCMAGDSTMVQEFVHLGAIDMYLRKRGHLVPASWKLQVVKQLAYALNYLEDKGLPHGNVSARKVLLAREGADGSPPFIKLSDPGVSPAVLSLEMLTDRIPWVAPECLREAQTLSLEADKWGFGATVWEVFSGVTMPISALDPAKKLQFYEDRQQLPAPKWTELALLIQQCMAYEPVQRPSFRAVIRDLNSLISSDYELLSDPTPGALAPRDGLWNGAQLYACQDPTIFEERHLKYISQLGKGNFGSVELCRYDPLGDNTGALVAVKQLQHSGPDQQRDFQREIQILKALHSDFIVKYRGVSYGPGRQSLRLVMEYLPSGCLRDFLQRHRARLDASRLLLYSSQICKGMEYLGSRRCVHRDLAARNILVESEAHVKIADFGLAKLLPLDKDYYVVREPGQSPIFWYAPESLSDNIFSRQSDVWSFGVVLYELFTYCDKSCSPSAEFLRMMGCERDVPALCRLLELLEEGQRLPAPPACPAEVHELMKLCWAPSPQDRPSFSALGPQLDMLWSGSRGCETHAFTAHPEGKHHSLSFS
The data set can be described thus: Inhibition of recombinant JAK3 using Poly (Glu,Ala,Tyr) as substrate after 2 hrs by luminescence assay.

A short description of data set [7]: physchem. The note with it: phosphate buffer saline, pH 7.

Sequence of Tyrosine-protein kinase JAK2 (O60674 whole entry): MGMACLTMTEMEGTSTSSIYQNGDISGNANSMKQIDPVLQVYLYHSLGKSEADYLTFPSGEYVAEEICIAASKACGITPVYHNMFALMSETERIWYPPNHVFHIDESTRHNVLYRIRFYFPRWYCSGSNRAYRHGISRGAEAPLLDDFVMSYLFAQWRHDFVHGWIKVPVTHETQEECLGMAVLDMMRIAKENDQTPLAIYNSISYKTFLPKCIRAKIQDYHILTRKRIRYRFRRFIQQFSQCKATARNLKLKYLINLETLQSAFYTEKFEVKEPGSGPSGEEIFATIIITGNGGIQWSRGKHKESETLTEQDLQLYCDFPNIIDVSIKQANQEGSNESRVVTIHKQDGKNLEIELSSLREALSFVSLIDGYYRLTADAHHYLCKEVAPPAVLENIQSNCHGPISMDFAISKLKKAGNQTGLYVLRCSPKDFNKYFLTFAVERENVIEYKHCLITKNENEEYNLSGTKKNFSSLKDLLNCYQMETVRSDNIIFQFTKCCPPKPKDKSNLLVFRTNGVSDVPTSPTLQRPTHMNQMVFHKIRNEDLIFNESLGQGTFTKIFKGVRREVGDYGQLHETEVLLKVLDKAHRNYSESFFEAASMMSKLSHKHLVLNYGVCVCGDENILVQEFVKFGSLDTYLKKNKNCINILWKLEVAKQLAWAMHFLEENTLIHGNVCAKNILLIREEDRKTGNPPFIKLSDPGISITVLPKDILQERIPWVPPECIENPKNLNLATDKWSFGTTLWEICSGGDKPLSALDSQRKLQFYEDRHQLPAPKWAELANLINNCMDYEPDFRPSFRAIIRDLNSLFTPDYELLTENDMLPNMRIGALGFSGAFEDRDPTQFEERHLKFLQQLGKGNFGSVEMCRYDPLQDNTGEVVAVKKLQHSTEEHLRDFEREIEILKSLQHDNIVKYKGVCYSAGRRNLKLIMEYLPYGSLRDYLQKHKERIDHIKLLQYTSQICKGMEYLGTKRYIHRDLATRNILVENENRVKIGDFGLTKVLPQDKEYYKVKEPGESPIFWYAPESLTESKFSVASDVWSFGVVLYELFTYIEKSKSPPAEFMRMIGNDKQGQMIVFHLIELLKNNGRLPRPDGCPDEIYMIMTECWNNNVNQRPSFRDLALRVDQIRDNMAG
Sequence of Non-receptor tyrosine-protein kinase TYK2 (P29597 whole entry): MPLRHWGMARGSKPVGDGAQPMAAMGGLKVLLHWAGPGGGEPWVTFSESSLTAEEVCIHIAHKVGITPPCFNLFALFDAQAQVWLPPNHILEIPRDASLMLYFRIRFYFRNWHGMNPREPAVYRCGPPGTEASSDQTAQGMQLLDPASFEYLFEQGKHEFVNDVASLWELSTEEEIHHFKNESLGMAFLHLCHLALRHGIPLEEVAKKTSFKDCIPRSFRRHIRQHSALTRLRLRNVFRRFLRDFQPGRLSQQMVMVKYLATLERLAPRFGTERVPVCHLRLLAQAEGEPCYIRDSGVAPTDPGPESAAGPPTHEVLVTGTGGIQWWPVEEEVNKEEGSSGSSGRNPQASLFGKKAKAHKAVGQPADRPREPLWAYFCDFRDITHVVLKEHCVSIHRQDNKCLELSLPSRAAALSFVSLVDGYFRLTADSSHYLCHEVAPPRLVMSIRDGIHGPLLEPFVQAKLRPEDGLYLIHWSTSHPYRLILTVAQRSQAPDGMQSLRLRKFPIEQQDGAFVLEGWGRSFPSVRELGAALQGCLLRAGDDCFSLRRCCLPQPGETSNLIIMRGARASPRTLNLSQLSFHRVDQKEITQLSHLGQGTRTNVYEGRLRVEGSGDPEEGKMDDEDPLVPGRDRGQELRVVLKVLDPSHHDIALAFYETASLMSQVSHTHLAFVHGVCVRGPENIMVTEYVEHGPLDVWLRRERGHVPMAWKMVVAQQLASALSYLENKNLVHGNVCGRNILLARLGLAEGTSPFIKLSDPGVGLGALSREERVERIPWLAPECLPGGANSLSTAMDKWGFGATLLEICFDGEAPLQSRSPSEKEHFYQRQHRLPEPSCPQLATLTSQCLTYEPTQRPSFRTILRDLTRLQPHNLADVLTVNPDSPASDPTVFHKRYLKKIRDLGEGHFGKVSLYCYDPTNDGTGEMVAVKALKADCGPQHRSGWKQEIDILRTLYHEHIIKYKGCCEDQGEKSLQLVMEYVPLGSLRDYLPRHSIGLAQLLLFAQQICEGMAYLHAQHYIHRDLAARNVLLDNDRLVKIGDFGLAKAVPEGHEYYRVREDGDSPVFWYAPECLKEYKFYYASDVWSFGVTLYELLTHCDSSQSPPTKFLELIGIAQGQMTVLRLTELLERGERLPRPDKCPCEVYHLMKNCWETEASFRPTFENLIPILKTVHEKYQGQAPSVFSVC
Sequence of Tyrosine-protein kinase JAK1 (P23458 whole entry): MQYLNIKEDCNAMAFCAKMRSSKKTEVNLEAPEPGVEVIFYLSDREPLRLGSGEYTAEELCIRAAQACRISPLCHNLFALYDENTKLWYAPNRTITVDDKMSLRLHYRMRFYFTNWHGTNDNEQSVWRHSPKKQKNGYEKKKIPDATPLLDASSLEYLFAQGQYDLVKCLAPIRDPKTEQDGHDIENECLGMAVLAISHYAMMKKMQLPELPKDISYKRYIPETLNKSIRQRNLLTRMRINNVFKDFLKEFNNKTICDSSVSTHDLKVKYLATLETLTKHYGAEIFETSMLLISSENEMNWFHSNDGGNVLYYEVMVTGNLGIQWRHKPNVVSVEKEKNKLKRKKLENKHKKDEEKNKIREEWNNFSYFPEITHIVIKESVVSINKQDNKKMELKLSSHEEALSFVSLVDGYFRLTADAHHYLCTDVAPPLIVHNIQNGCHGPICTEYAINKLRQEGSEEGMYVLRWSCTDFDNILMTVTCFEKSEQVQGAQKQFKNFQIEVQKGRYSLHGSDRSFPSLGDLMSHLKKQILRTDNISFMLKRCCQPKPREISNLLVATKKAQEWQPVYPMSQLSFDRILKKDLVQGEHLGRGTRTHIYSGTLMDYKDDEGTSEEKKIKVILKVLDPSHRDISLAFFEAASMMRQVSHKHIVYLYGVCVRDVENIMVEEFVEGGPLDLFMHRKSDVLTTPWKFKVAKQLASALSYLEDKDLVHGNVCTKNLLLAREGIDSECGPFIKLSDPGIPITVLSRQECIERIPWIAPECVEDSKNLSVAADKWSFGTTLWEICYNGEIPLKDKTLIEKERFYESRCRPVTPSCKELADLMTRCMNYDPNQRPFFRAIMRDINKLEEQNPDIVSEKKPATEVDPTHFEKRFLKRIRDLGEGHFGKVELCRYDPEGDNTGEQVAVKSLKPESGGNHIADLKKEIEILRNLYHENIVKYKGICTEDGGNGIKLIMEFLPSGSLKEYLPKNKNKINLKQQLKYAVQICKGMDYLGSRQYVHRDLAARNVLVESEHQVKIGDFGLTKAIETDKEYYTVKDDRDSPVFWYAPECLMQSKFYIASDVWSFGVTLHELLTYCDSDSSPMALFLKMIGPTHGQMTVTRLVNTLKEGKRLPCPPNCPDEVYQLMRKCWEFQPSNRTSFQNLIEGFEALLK

Consider `C1=CCCOc2cccc(c2)-c2ccnc(n2)Nc2cccc(c2)OCC1`, for which the IC50 in data set [1] was 1200 nM; in data set [2] it was 1100 nM; in data set [3] it was over 10000 nM; in data set [4] it was over 10000 nM; in data set [5], 5200 nM; in data set [6], over 10000 nM.
Take `ClCCOc1ccc2cc1COCC=CCOCc1cccc(c1)-c1ccnc(n1)N2` (mixture of isomers): the IC50 was 220 nM in data set [1]; 76 nM in data set [2]; over 10000 nM in data set [3]; over 10000 nM in data set [4]; 470 nM in data set [5]; over 10000 nM in data set [6].
Turning to `CC(=O)N1CCN(c2ccc3cc2COCC=CCOCc2cccc(c2)-c2ccnc(n2)N3)CC1` (mixture of isomers), the IC50 in data set [1] was determined as 120 nM; in data set [2] it was 38 nM; in data set [3] it was 2800 nM; in data set [4], 6200 nM; in data set [5] it was 110 nM; in data set [6] it was 6000 nM.
For the compound `Fc1cc2cc(c1)-c1ccnc(n1)Nc1ccc(OCCN3CCCC3)c(c1)COCC=CCOC2` (mixture of isomers), the IC50 turned out to be 24 nM in data set [1]; 8 nM in data set [2]; 380 nM in data set [3]; 2000 nM in data set [4]; 36 nM in data set [5]. This compound also displayed a solubility in data set [7] of 2.61 µg/mL.
On to `COc1ccc2cc1COCC=CCOc1cccc(c1)-c1ccnc(n1)N2` (mixture of isomers), for which the IC50 in data set [1] is 260 nM; in data set [2] it was 78 nM; in data set [3], 5800 nM; in data set [4], 360 nM; in data set [5], 120 nM. This compound also displayed a solubility in data set [7] of under 10 µg/mL.
Turning to `C1=CCOCc2cc(ccc2N2CCOCC2)Nc2nccc(n2)-c2cccc(c2)COC1` (mixture of isomers), the IC50 in data set [1] is 60 nM; in data set [2] it was 32 nM; in data set [3], 8700 nM; in data set [4] it was over 10000 nM; in data set [5], 160 nM.
As to `O=C1CCN(CCOc2ccc3cc2COCC=CCOCc2cccc(c2)-c2ccnc(n2)N3)C1` (mixture of isomers), the IC50 was 22 nM in data set [1]; 67 nM in data set [2]; 940 nM in data set [3]; 5800 nM in data set [4]; 140 nM in data set [5]; 380 nM in data set [6].
For the compound `Fc1ccc2cc1COCC=CCOCc1cc(ccc1OCCN1CCCC1)Nc1nccc-2n1` (mixture of isomers), the IC50 in data set [1] worked out at 25 nM; in data set [2] it was 40 nM; in data set [3], 4600 nM; in data set [4], 3250 nM; in data set [6] it was 720 nM.
For `COc1ccc2cc1COCC=CCCOc1cccc(c1)-c1ccnc(n1)N2` (mixture of isomers), the IC50 in data set [1] is 130 nM; in data set [2], 310 nM; in data set [3], 3000 nM; in data set [4], over 10000 nM; in data set [5] it was 150 nM.
With `COc1ccc2cc1COCC=CCOCc1cccc(c1)-c1ccnc(n1)N2` (mixture of isomers), the IC50 is 70 nM in data set [1]; 190 nM in data set [2]; 1900 nM in data set [3]; 860 nM in data set [4]; 210 nM in data set [5]; 1200 nM in data set [6].
Take `CCS(=O)(=O)N1CCN(c2ccc3cc2COCC=CCOCc2cccc(c2)-c2ccnc(n2)N3)CC1` (mixture of isomers): the IC50 in data set [1] was 150 nM; in data set [2] it was 150 nM; in data set [3], over 10000 nM; in data set [4] it was over 10000 nM; in data set [5], 140 nM; in data set [6], over 10000 nM.
On to `Nc1cc2cc(c1)Nc1nccc(n1)-c1cccc(c1)COCC=CCOC2` (mixture of isomers), for which the IC50 came out at 35 nM in data set [1], 52 nM in data set [2] and 240 nM in data set [4]. Also, in data set [7], the solubility worked out at 25 µg/mL.
In the case of `Oc1ccc2cc1COCC=CCOCc1cccc(c1)-c1ccnc(n1)N2` (mixture of isomers), the IC50 in data set [1] stood at 53 nM; in data set [2], 170 nM; in data set [3] it was 400 nM; in data set [4] it was 210 nM; in data set [5] it was 170 nM; in data set [6], 1100 nM.
Consider `CCN(CC)CCC(=O)Nc1cc2cc(c1)Nc1nccc(n1)-c1cccc(c1)COCC=CCOC2` (mixture of isomers), for which the IC50 in data set [1] amounted to 44 nM; in data set [2], 78 nM; in data set [3], 1900 nM; in data set [4], 400 nM; in data set [5], 18 nM; in data set [6], 390 nM.
On to `Fc1cnc2nc1-c1cccc(c1)COCC=CCOCc1cc(ccc1OCCN1CCCC1)N2` (mixture of isomers), for which the IC50 in data set [1] worked out at 17 nM; in data set [2], 15 nM; in data set [3], 830 nM; in data set [4] it was 1550 nM; in data set [5] it was 140 nM; in data set [6] it was 1000 nM.
On to `O=C1CCCN1CCOc1ccc2cc1COCC=CCOCc1cccc(c1)-c1ccnc(n1)N2` (mixture of isomers), for which the IC50 in data set [1] came out at 22 nM; in data set [2] it was 140 nM; in data set [3] it was 1300 nM; in data set [4], 9400 nM; in data set [5] it was 180 nM; in data set [6], 500 nM.
Turning to `COc1ccc2cc1-c1ccnc(n1)Nc1ccc(OCCN3CCCC3)c(c1)COCC=CCOC2`, the IC50 in data set [1] was 330 nM; in data set [2], 12 nM; in data set [3], 4900 nM; in data set [4], over 10000 nM; in data set [5] it was 620 nM; in data set [6], 7200 nM.
Turning to `CN1CCN(c2ccc3cc2COCC=CCOCc2cccc(c2)-c2ccnc(n2)N3)CC1` (mixture of isomers), the half-maximal inhibitory concentration (IC50) in data set [1] is 41 nM; in data set [2], 30 nM; in data set [3] it was 3600 nM; in data set [4], over 10000 nM; in data set [5], 190 nM. The solubility in data set [7] was determined as 26.4 µg/mL.
As to `CN(C)CCN(C)c1ccc2cc1COCC=CCOCc1cccc(c1)-c1ccnc(n1)N2` (mixture of isomers), the IC50 in data set [1] came out at 77 nM; in data set [2] it was 31 nM; in data set [3] it was 3600 nM; in data set [4], 88 nM; in data set [5], 71 nM. Moreover, in data set [7], the solubility turned out to be 171 µg/mL.

As a reminder, the IC50 is the concentration that inhibits the measured activity by half. A word on the solubility: it is the dissolved amount per volume that the medium holds.
